The source of these data is ChEMBL document CHEMBL1126044, “Affinity of human growth hormone-releasing factor (1-29)NH2 analogues for GRF binding sites in rat adenopituitary” (J Med Chem, 1992).

Experiment [1] is filed under the species Rattus norvegicus. The experiment is described as follows: Residual concentration after 60 min incubation with pituitary homogenates, in the binding assay conditions, by quantitative HPLC method. The format is functional. A digest of the protocol:
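Peptide at 10 µM incubated with rat pituitary homogenate (150 µg protein/100 µL) in binding-assay conditions at 23 °C for 0 and 60 min. Reaction stopped with cold 50 mM phosphate pH 0.8 and centrifugation. Controls without homogenate accounted for adsorption. Remaining peptide measured by C18 HPLC (0.01% TFA/acetonitrile gradient, UV 214 nm) and peak-area integration.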

Experiment [2] deals with T1, Growth hormone-releasing hormone receptor (Rattus norvegicus) (UniProt Q02644).
T1 sequence (whole entry): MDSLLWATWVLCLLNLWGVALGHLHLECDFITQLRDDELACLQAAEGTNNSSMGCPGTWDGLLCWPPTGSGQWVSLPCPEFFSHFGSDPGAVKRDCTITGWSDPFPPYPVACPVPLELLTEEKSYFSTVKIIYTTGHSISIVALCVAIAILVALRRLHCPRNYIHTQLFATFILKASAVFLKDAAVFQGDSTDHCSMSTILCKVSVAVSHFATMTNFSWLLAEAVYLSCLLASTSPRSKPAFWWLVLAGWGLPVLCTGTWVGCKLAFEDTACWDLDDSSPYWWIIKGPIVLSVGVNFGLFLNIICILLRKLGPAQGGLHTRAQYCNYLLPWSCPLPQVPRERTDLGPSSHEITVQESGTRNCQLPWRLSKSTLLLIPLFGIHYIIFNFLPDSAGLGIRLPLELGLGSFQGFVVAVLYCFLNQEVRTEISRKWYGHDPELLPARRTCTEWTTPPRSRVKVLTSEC
The experiment is described as follows: Relative affinity compared to hGRF(1-29)NH2. The format is functional. A digest of the protocol:
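Radioligand competition in rat anterior pituitary homogenate using [125I-Tyr10]hGRF(1-44)NH2 at 35–50 pM and peptides at 0–1000 nM, 60 min at 23 °C. Relative affinity is the binding IC50 expressed as a percentage relative to hGRF(1-29)NH2.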

Experiment [3] concerns the target T2, Growth hormone-releasing hormone receptor (Rattus norvegicus, UniProt Q02644).
T2 sequence (Q02644 whole entry): T1 sequence (whole entry)
The experiment is described as follows: Compound was tested to Inhibit [125I]-Growth hormone-releasing factor in rat adenopituitary homogenates. In short, it runs like this:
(§1)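 Anterior pituitaries from 2-month-old male Sprague-Dawley rats homogenized in ice-cold 50 mM Tris-HCl pH 7.4 with 5 mM MgCl2, 5 mM EDTA. Homogenate (70–75 µg protein) incubated with 35–50 pM [125I-Tyr10]hGRF(1-44)NH2 and peptide at 0–1000 nM in Tris-HCl buffer pH 7.4 with 5 mM EDTA, 5 mM MgCl2, 0.42% BSA, 60 min at 23 °C. Nonspecific binding defined with 2.4 µM rGRF(1-29)NH2. Bound fraction separated by centrifugation and gamma-counted. IC50 fitted with LIGAND. Mean ± SEM of three experiments, each in duplicate or triplicate.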

The target of experiment [4] is T2, Growth hormone-releasing hormone receptor. The experiment is described as follows: Compound was tested to Inhibit [125I]GRF in rat adenopituitary homogenates. A digest of the protocol:
as §1

In the case of H-YADAIFTNSYRVLGQLSARKLLQDIMSR-NH2, the Residual peptide remaining after 60 min in experiment [1] was 92%. The compound further registered an Activity in experiment [2] of 0.7%. The IC50 (commonly the point on the concentration scale where inhibition reaches its midpoint) in experiment [3] came to 836 nM.
With H-DAIFTNSYRKVLAQLSARKLLQDIMSR-NH2, the Residual peptide remaining after 60 min in experiment [1] was 93%. Besides, the Activity in experiment [2] is 1.8%. This compound also showed a concentration for half-maximal inhibition (IC50) in experiment [3] of 311 nM.
In turn, H-YADAIFTNSYRKQLSARKLLQDIMSR-NH2 had an IC50 in experiment [4] of more than 1000 nM.
For `CC[C@H](C)[C@H](NC(=O)[C@H](C)NC(=O)[C@H](CC(=O)O)NC(=O)[C@H](C)NC(=O)[C@@H](N)Cc1ccc(O)cc1)C(=O)N[C@@H](Cc1ccccc1)C(=O)N[C@H](C(=O)N[C@@H](CC(N)=O)C(=O)N[C@@H](CO)C(=O)N[C@@H](Cc1ccc(O)cc1)C(=O)N[C@@H](CCCN=C(N)N)C(=O)N[C@@H](CCCCN)C(=O)N[C@H](C(=O)N[C@@H](CC(C)C)C(=O)NCC(=O)N[C@@H](CCC(N)=O)C(=O)N[C@@H](CC(C)C)C(=O)N[C@@H](CO)C(=O)N[C@@H](C)C(=O)N[C@@H](CCCN=C(N)N)C(=O)N[C@@H](CCCCN)C(=O)N[C@@H](CC(C)C)C(=O)N[C@@H](CC(C)C)C(=O)N[C@@H](CCC(N)=O)C(=O)N[C@@H](CC(=O)O)C(=O)N[C@H](C(=O)N[C@@H](CCSC)C(=O)N[C@@H](CO)C(=O)N[C@@H](CCCN=C(N)N)C(N)=O)[C@@H](C)CC)C(C)C)[C@@H](C)O`, the Residual peptide remaining after 60 min in experiment [1] came out at 81%. This compound showed an Activity in experiment [2] of 100%.
On to H-YADAIFTNSYRKVLGLLQDIMSR-NH2, for which the IC50 in experiment [4] was more than 1000 nM.
The compound H-YADAIFTNSYRKGQLSARKLLQDIMSR-NH2 returned a 50% inhibitory concentration (IC50) in experiment [4] of more than 1000 nM.
In turn, H-ADAIFTSSYRRILGQLYARKLLHEIMNR-NH2 displayed a Residual peptide remaining after 60 min in experiment [1] of 100%. Also, in experiment [2], the Activity was found to be 13%.
The like results for H-YADAIFTNSYRKVLGQLSARKLLQDIMR-NH2 were, in that order, 100% and 78%.
With `CC[C@H](C)[C@H](NC(=O)[C@H](C)NC(=O)[C@H](CC(=O)O)NC(=O)[C@H](C)NC(=O)[C@H](Cc1ccc(O)cc1)NC(=O)CCCCCCCN)C(=O)N[C@@H](Cc1ccccc1)C(=O)N[C@H](C(=O)N[C@@H](CC(N)=O)C(=O)N[C@@H](CO)C(=O)N[C@@H](Cc1ccc(O)cc1)C(=O)N[C@@H](CCCN=C(N)N)C(=O)N[C@@H](CCCCN)C(=O)N[C@H](C(=O)N[C@@H](CC(C)C)C(=O)NCC(=O)N[C@@H](CCC(N)=O)C(=O)N[C@@H](CC(C)C)C(=O)N[C@@H](CO)C(=O)N[C@@H](C)C(=O)N[C@@H](CCCN=C(N)N)C(=O)N[C@@H](CCCCN)C(=O)N[C@@H](CC(C)C)C(=O)N[C@@H](CC(C)C)C(=O)N[C@@H](CCC(N)=O)C(=O)N[C@@H](CC(=O)O)C(=O)N[C@H](C(=O)N[C@@H](CCSC)C(=O)N[C@@H](CO)C(=O)N[C@@H](CCCN=C(N)N)C(N)=O)[C@@H](C)CC)C(C)C)[C@@H](C)O`, the Residual peptide remaining after 60 min in experiment [1] is 100%. Further, in experiment [2], the Activity is 26%. This compound yielded an IC50 in experiment [3] of 21.6 nM.
In turn, H-YADAIFTNSYRKVLGLSARKLLQDIMSR-NH2 had a half-maximal inhibitory concentration (IC50) in experiment [4] of more than 1000 nM.
On to H-YADAIFTNSYRKVLGQLSARKLLQDIR-NH2, for which the Residual peptide remaining after 60 min in experiment [1] came to 94%. The compound also came in with an Activity in experiment [2] of 4.6%.
The matching figures for H-YADAIFTSYRKVLGQLSARKLLQDIMSR-NH2: 100% and 5.9%.
H-YADAIFTNSYRKVLGQLSLLQDIMSR-NH2 registered an Activity in experiment [2] of 0.6%. Besides, in experiment [4], the IC50 was 1000 nM.
